# Test results published in ChEMBL document CHEMBL1125014, “Synthesis and structure-activity relationships of new 9-N-alkyl derivatives of 9(S)-erythromycylamine” (1990).
# Tests used:
# [1] = test system: Mus musculus; test: Plasma concentration in mice was determined by oral administration, 20 mg/kg at 4 h; assay type: functional, organism-based; parameters: dose 20 mg/kg
# In short: (§1)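 Mice given 20 mg/kg orally or subcutaneously; peripheral plasma sampled at 5, 20 and 40 min and at 1, 2 and 4 h after dosing. Microbiological assay used Micrococcus luteus seeded in Antibiotic Medium 1, with zone sizes converted by the compound's own standard curve. Each value is the average of five mice per time point.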
# [2] = species on record: Rattus norvegicus; test: Fluid concentration in urine tissue was determined in rats at 4 h; assay type: functional
# In short: (§2)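 Rats dosed by gavage at 20 mg/kg; lung, liver, kidney, urine and serum sampled at 0.5, 1, 2, 4 and 6 h after dosing. Antibiotic measured by microbiological assay with Micrococcus luteus seeded in Antibiotic Medium 1. Zone sizes were read against the standard curve for the same compound. Each value is the average of three rats per time point.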
# [3] = test system: Mus musculus; test: ED50 value was measured by po administration against streptococcus pyogenes infection in mice (in vivo, in experiment 2); assay type: functional
# In short: (§3)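 Infected mice were dosed orally or subcutaneously at 1 and 5 h postinfection, 0.25 mL of antibiotic solution in 10% aqueous ethanol per dose. Tartaric acid was added where needed for solubility. Several dose concentrations were tested to give the ED50.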
# [4] = species on record: Rattus norvegicus
# [5] = test system: Rattus norvegicus; test: Plasma concentration in rats was determined by subcutaneous administration, 20 mg/kg at 2 h; assay type: functional, organism-based; parameters: dose 20 mg/kg
# In short: (§4)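 Peripheral plasma antibiotic levels in rats given 20 mg/kg orally or subcutaneously. Plasma was sampled at timed points after dosing. Levels were measured by microbiological agar assay with Micrococcus luteus seeded in Antibiotic Media 1, reading zone sizes, and were calculated from a standard curve for the appropriate compound. Each value is the average of three rats per time point, in μg/mL.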
# [6] = test system: Rattus norvegicus; test: Plasma concentration in rats was determined by subcutaneous administration, 20 mg/kg at 1 h; assay type: functional, organism-based; parameters: dose 20 mg/kg; in short: as §4
# [7] = species on record: Rattus norvegicus; test: Fluid concentration in liver tissue was determined in rats at 4 h; assay type: functional; in short: as §2
# [8] = test system: Mus musculus; test: Plasma concentration in mice was determined by oral administration, 20 mg/kg at 2 h; assay type: functional, organism-based; parameters: dose 20 mg/kg; in short: as §1
# [9] = test system: Mus musculus; test: Plasma concentration in mice was determined by oral administration, 20 mg/kg at 1 h; assay type: functional, organism-based; parameters: dose 20 mg/kg; in short: as §1
# [10] = species on record: Rattus norvegicus; test: Fluid concentration in kidney tissue was determined in rats at 6 h; assay type: functional
# In short: (§5)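 Rats were gavaged at 20 mg/kg and tissues sampled 0.5–6 h after dosing. Drug was assayed microbiologically with Micrococcus luteus seeded in Antibiotic Media 1. Zone sizes were read against each compound's own standard curve. Values are the mean of three rats per time point, in μg/g.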
# [11] = species on record: Rattus norvegicus; test: Fluid concentration in serum tissue was determined in rats at 6 h; assay type: functional; in short: as §2
# [12] = test system: Mus musculus; test: Plasma concentration in mice was determined by oral administration, 20 mg/kg at 40 min; assay type: functional, organism-based; parameters: dose 20 mg/kg; in short: as §1
# [13] = test system: Mus musculus; test: ED50 value was measured by sc administration against streptococcus pneumoniae infection in mice (in vivo, in experiment 2); assay type: functional; in short: as §3
# [14] = test system: Mus musculus; test: ED50 value was measured by sc administration against streptococcus pyogenes infection in mice (in vivo, in experiment 3); assay type: functional; in short: as §3
# [15] = species on record: Rattus norvegicus; test: Fluid concentration in serum tissue was determined in rats at 1 h; assay type: functional; in short: as §2
# [16] = species on record: Rattus norvegicus; test: Fluid concentration in serum tissue was determined in rats at 0.5 h; assay type: functional; in short: as §2
# [17] = test system: Rattus norvegicus; test: Plasma concentration in rats was determined by subcutaneous administration, 20 mg/kg at 40 min; assay type: functional, organism-based; parameters: dose 20 mg/kg; in short: as §4
# [18] = test system: Rattus norvegicus; test: Plasma concentration in rats was determined by subcutaneous administration, 20 mg/kg at 5 min; assay type: functional, organism-based; parameters: dose 20 mg/kg; in short: as §4
# [19] = test system: Enterococcus faecalis; test: MIC value was measured against streptococcus faecalis.; assay type: functional
# [20] = test system: Mus musculus; test: ED50 value was measured by sc administration against staphylococcus aureus infection in mice (in vivo, in experiment 2); assay type: functional; in short: as §3
# [21] = species on record: Rattus norvegicus; test: Fluid concentration in urine tissue was determined in rats at 1 h; assay type: functional; in short: as §2
# [22] = species on record: Rattus norvegicus; test: Fluid concentration in urine tissue was determined in rats at 0.5 h; assay type: functional; in short: as §2
# [23] = species on record: Rattus norvegicus; test: Fluid concentration in liver tissue was determined in rats at 6 h; assay type: functional; in short: as §2
# [24] = test system: Mus musculus; test: ED50 value was measured by sc administration against streptococcus pyogenes infection in mice (in vivo, in experiment 2); assay type: functional; in short: as §3
# [25] = species on record: Rattus norvegicus; test: Fluid concentration in urine tissue was determined in rats at 2 h; assay type: functional; in short: as §2
# [26] = species on record: Rattus norvegicus; test: Fluid concentration in serum tissue was determined in rats at 2 h; assay type: functional; in short: as §2
# [27] = test system: Rattus norvegicus; test: Plasma concentration in rats was determined by subcutaneous administration, 20 mg/kg at 4 h; assay type: functional, organism-based; parameters: dose 20 mg/kg; in short: as §4
# [28] = species on record: Rattus norvegicus; test: Fluid concentration in kidney tissue was determined in rats at 2 h; assay type: functional; in short: as §5
# [29] = species on record: Rattus norvegicus; test: Fluid concentration in liver tissue was determined in rats at 2 h; assay type: functional; in short: as §2
# [30] = species on record: Rattus norvegicus; test: Fluid concentration in kidney tissue was determined in rats at 1 h; assay type: functional; in short: as §5
# [31] = species on record: Rattus norvegicus; test: Fluid concentration in urine tissue was determined in rats at 6 h; assay type: functional; in short: as §2
# [32] = test system: Mus musculus; test: ED50 value was measured by po administration against staphylococcus aureus infection in mice (in vivo, in experiment 2); assay type: functional; in short: as §3
# [33] = species on record: Rattus norvegicus; test: Fluid concentration in urine was determined in rats at 0.5 hr; assay type: functional; in short: as §2
# [34] = test system: Rattus norvegicus; test: Plasma concentration in rats was determined by oral administration, 20 mg/kg at 1 hr; assay type: functional, organism-based; parameters: dose 20 mg/kg; in short: as §4
# [35] = species on record: Rattus norvegicus; test: Fluid concentration in serum was determined in rats at 6 hr; assay type: functional; in short: as §2
# [36] = species on record: Rattus norvegicus; test: Fluid concentration in liver tissue was determined in rats at 2 hr; assay type: functional; in short: as §2
# [37] = species on record: Mus musculus
# [38] = test system: Rattus norvegicus; test: Plasma concentration in rats was determined by subcutaneous administration, 20 mg/kg at 2 hr; assay type: functional, organism-based; parameters: dose 20 mg/kg; in short: as §4
# [39] = species on record: Rattus norvegicus; remark: listed apart in the source
# [40] = test system: Rattus norvegicus; test: Plasma concentration in rats was determined by oral administration, 20 mg/kg at 4 hr; assay type: functional, organism-based; parameters: dose 20 mg/kg; in short: as §4
# [41] = species on record: Rattus norvegicus; remark: listed apart in the source
# [42] = species on record: Rattus norvegicus; test: Fluid concentration in serum was determined in rats at 2 hr; assay type: functional; in short: as §2
# [43] = species on record: Rattus norvegicus; test: Fluid concentration in kidney tissue was determined in rats at 4 hr; assay type: functional; in short: as §5
# [44] = species on record: Rattus norvegicus; remark: listed apart in the source
# [45] = species on record: Rattus norvegicus; test: Fluid concentration in kidney tissue was determined in rats at 0.5 hr; assay type: functional; in short: as §5
# [46] = species on record: Rattus norvegicus; remark: listed apart in the source
# [47] = species on record: Rattus norvegicus; remark: listed apart in the source
# [48] = species on record: Mus musculus; remark: listed apart in the source
# [49] = species on record: Rattus norvegicus; test: Fluid concentration in urine was determined in rats at 1 hr; assay type: functional; in short: as §2
# [50] = test system: Mus musculus; test: Plasma concentration of compound in mice by oral administration, 20 mg/kg at 4 hr; assay type: functional, organism-based; parameters: dose 20 mg/kg
# In short: as §4, with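 “mice after a” for “rats given”, “oral dose,” for “orally or subcutaneously. Plasma was”, “administration.” for “dosing.”, “five mice” for “three rats”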
# [51] = test system: Enterococcus faecalis; test: MIC value was measured against streptococcus faecalis X66; assay type: functional
# In short: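 Susceptibility determined by standard agar-dilution method against a panel of bacterial strains.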
# [52] = species on record: Rattus norvegicus; test: Fluid concentration in urine was determined in rats at 6 hr; assay type: functional; in short: as §2
# [53] = species on record: Rattus norvegicus; test: Fluid concentration in kidney tissue was determined in rats at 1 hr; assay type: functional; in short: as §5
smiles,measurement,setting,value
CCCN[C@@H]1[C@H](C)[C@@H](O)[C@](C)(O)[C@@H](CC)OC(=O)[C@H](C)[C@@H](OC2CC(C)(OC)C(O)C(C)O2)[C@H](C)[C@@H](OC2OC(C)CC(N(C)C)C2O)[C@](C)(O)C[C@H]1C (stereo partly drawn),Plasma concentration,[1],0.06 µg/mL
same,Activity,[2],18.63 µg/mL
same,ED50,[3],6 mg/kg
same,Plasma concentration,[4],0.28 µg/mL
same,Plasma concentration,[5],0.18 µg/mL
same,Plasma concentration,[6],0.14 µg/mL
same,Activity,[7],3.06 µg/mL
same,Plasma concentration,[8],0.07 µg/mL
same,Plasma concentration,[9],0.08 µg/mL
same,Activity,[10],3.21 µg/mL
same,Activity,[11],0.05 µg/mL
same,Plasma concentration,[12],0.036 µg/mL
same,ED50,[13],2.1 mg/kg
same,ED50,[14],1.7 mg/kg
same,Activity,[15],0.04 µg/mL
same,Activity,[16],0.15 µg/mL
same,Plasma concentration,[17],0.14 µg/mL
same,Plasma concentration,[18],0.04 µg/mL
same,MIC,[19],0.12 µg/mL
same,ED50,[20],2.1 mg/kg
same,Activity,[21],3.78 µg/mL
same,Activity,[22],3.92 µg/mL
same,Activity,[23],1.19 µg/mL
same,ED50,[24],1.4 mg/kg
same,Activity,[25],4.8 µg/mL
same,Activity,[26],0.23 µg/mL
same,Plasma concentration,[27],0.23 µg/mL
same,Activity,[28],3.25 µg/mL
same,Activity,[29],2.99 µg/mL
same,Activity,[30],0.31 µg/mL
same,Activity,[31],11.3 µg/mL
same,ED50,[32],25 mg/kg
CC[C@H]1OC(=O)[C@H](C)[C@@H](O[C@H]2C[C@@](C)(OC)[C@@H](O)[C@H](C)O2)[C@H](C)[C@@H](O[C@@H]2O[C@H](C)C[C@H](N(C)C)[C@H]2O)[C@](C)(O)C[C@@H](C)C(=O)[C@H](C)[C@@H](O)[C@]1(C)O [ERYTHROMYCIN],Activity,[33],7.5 µg/mL
same,Plasma concentration,[34],0.04 µg/mL
same,Activity,[35],0 µg/mL
same,Activity,[36],0.04 µg/mL
same,Plasma concentration,[37],0.01 µg/mL
same,Plasma concentration,[38],1.06 µg/mL
same,Plasma concentration,[39],0 µg/mL
same,Plasma concentration,[40],0.02 µg/mL
same,Plasma concentration,[41],1.31 µg/mL
same,Activity,[42],0 µg/mL
same,Activity,[43],0 µg/mL
same,Plasma concentration,[44],1.16 µg/mL
same,Activity,[45],0.17 µg/mL
same,Plasma concentration,[46],0.7 µg/mL
same,Plasma concentration,[47],1.21 µg/mL
same,Plasma concentration,[48],0.1 µg/mL
same,Activity,[49],10.8 µg/mL
same,Plasma concentration,[50],0 µg/mL
same,MIC,[51],0.06 µg/mL
same,Activity,[52],0.35 µg/mL
same,Activity,[53],0.15 µg/mL
